Source: ChEMBL document CHEMBL2169747, “Synthesis and biological properties of highly sequence-specific-alkylating N-methylpyrrole-N-methylimidazole polyamide conjugates” (J Med Chem, 2012)
Activity calls are given as the source filed them. No cut-off for these calls is given here.

Key:
A549 [1] = test: Downregulation of RPS6KC1 gene expression in human A549 cells at 100 nM after 12 hrs by microarray analysis relative to control; type: functional
Summary of the method: (§1)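 A549 cells (RPMI-1640, 10% heat-inactivated FBS, penicillin/streptomycin, 37 °C, 5% CO2) seeded at 4 × 10^5 per 60 mm dish. Exposed 12 h to conjugate at 21, 26, 34 or 100 nM in medium with 0.1% DMSO, against 0.1% DMSO control. Whole-genome (~25 000 genes) expression profiled by microarray.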

A549 [2] = test: Upregulation of BBC3 gene expression in human A549 cells at 100 nM after 12 hrs by microarray analysis relative to control; type: functional; summary of the method: as §1
A549 [3] = test: Upregulation of NPPC gene expression in human A549 cells at 100 nM after 12 hrs by microarray analysis relative to control; type: functional
Summary of the method: (§2)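 4 ×10^5 A549 cells seeded per 60 mm dish and treated 12 h with conjugate (21, 26, 34 or 100 nM) in medium; control medium contained 0.1% DMSO, with conjugates added as 0.1% DMSO solutions. Whole human genome (~25 000 genes) expression profiled by microarray against the DMSO control. A549 culture: RPMI-1640 with 10% heat-inactivated FBS, penicillin/streptomycin, 37 °C, 5% CO2.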

A549 [4] = test: Downregulation of PDE7B gene expression in human A549 cells at 100 nM after 12 hrs by microarray analysis relative to control; type: functional; summary of the method: as §1
PC-3 = test: Cytotoxicity against human PC3 cells assessed as cell growth inhibition after 48 hrs by microplate reader analysis; type: functional, cell-based; details: PC-3, 48 h
Summary of the method: (§3)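 Medium was RPMI-1640 for EBC-1, A549 and DU145, and DMEM for PC-3, SK-N-SH and K562. Both media had 10% heat-inactivated FBS plus penicillin/streptomycin; cells were kept at 37 °C, 5% CO2. Cells were seeded at 5000/well and given compound from DMSO stock (final 0.1% DMSO) for 48 h. Viability was read by WST-8 colorimetry, absorbance at 450 and 600 nm, and IC50 determined.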

A549 [5] = test: Upregulation of RRAD gene expression in human A549 cells at 100 nM after 12 hrs by microarray analysis relative to control; type: functional; summary of the method: as §2
[6] = Cytotoxicity against human EBC1 cells assessed as cell growth inhibition after 48 hrs by microplate reader analysis; type: functional, cell-based; details: EBC-1, 48 h; summary of the method: as §3
A549 [7] = test: Upregulation of MDM2 gene expression in human A549 cells at 100 nM after 12 hrs by microarray analysis relative to control; type: functional; summary of the method: as §2
A549 [8] = test: Downregulation of NP_112224.1 gene expression in human A549 cells at 100 nM after 12 hrs by microarray analysis relative to control; type: functional
Summary of the method: (§4)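 A549 cells, 4 × 10^5 per 60 mm dish, were exposed to conjugate for 12 h in medium with 0.1% DMSO; vehicle control was 0.1% DMSO. Whole human genome (~25 000 genes) expression was profiled by microarray and expression compared with the control.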

A549 [9] = test: Downregulation of ELP4 gene expression in human A549 cells at 100 nM after 12 hrs by microarray analysis relative to control; type: functional; summary of the method: as §4
A549 [10] = test: Upregulation of BTG2 gene expression in human A549 cells at 100 nM after 12 hrs by microarray analysis relative to control; type: functional; summary of the method: as §1
A549 [11] = test: Upregulation of FDXR gene expression in human A549 cells at 100 nM after 12 hrs by microarray analysis relative to control; type: functional; summary of the method: as §2
A549 [12] = test: Downregulation of DYM gene expression in human A549 cells at 100 nM after 12 hrs by microarray analysis relative to control; type: functional; summary of the method: as §4
A549 [13] = test: Downregulation of NP_653244.1 gene expression in human A549 cells at 100 nM after 12 hrs by microarray analysis relative to control; type: functional; summary of the method: as §1
A549 [14] = test: Upregulation of CDKN1A gene expression in human A549 cells at 100 nM after 12 hrs by microarray analysis relative to control; type: functional; summary of the method: as §2
A549 [15] = test: Downregulation of NP_056993.2 gene expression in human A549 cells at 100 nM after 12 hrs by microarray analysis relative to control; type: functional; summary of the method: as §4
A549 [16] = test: Upregulation of U124 gene expression in human A549 cells at 100 nM after 12 hrs by microarray analysis relative to control; type: functional; summary of the method: as §2
A549 [17] = test: Downregulation of GULP1 gene expression in human A549 cells at 100 nM after 12 hrs by microarray analysis relative to control; type: functional; summary of the method: as §4
Nucleic Acid = test: Induction of 208-bp PCR fragment DNA cleavage at 10 to 200 nM after 12 h by PAGE analysis
A549 [18] = test: Downregulation of EFA6R gene expression in human A549 cells at 100 nM after 12 hrs by microarray analysis relative to control; type: functional; summary of the method: as §4
A549 [19] = test: Upregulation of GADD45A gene expression in human A549 cells at 100 nM after 12 hrs by microarray analysis relative to control; type: functional; summary of the method: as §2
A549 [20] = test: Downregulation of UVRAG gene expression in human A549 cells at 100 nM after 12 hrs by microarray analysis relative to control; type: functional; summary of the method: as §1
K562 = test: Cytotoxicity against human K562 cells assessed as cell growth inhibition after 48 hrs by microplate reader analysis; type: functional, cell-based; details: K562, 48 h; summary of the method: as §3
A549 [21] = test: Downregulation of SUPT3H gene expression in human A549 cells at 100 nM after 12 hrs by microarray analysis relative to control; type: functional; summary of the method: as §1
A549 [22] = test: Downregulation of NP_060504.1 gene expression in human A549 cells at 100 nM after 12 hrs by microarray analysis relative to control; type: functional; summary of the method: as §4
A549 [23] = test: Downregulation of FAF1 gene expression in human A549 cells at 100 nM after 12 hrs by microarray analysis relative to control; type: functional; summary of the method: as §4
A549 [24] = test: Downregulation of XRCC4 gene expression in human A549 cells at 100 nM after 12 hrs by microarray analysis relative to control; type: functional; summary of the method: as §1
A549 [25] = test: Downregulation of SEMA3A gene expression in human A549 cells at 100 nM after 12 hrs by microarray analysis relative to control; type: functional; summary of the method: as §1
A549 [26] = test: Downregulation of FUT8 gene expression in human A549 cells at 100 nM after 12 hrs by microarray analysis relative to control; type: functional; summary of the method: as §4
SK-N-SH = test: Cytotoxicity against human SK-N-SH cells assessed as cell growth inhibition after 48 hrs by microplate reader analysis; type: functional, cell-based; summary of the method: as §3
A549 [27] = test: Downregulation of PTPRK gene expression in human A549 cells at 100 nM after 12 hrs by microarray analysis relative to control; type: functional; summary of the method: as §1
A549 [28] = test: Downregulation of Q8TC78 gene expression in human A549 cells at 100 nM after 12 hrs by microarray analysis relative to control; type: functional; summary of the method: as §1
A549 [29] = test: Cytotoxicity against human A549 cells assessed as cell growth inhibition after 48 hrs by microplate reader analysis; type: functional, cell-based; details: A549, 48 h; summary of the method: as §3
A549 [30] = test: Downregulation of TCF12 gene expression in human A549 cells at 100 nM after 12 hrs by microarray analysis relative to control; type: functional; summary of the method: as §1
DU-145 = test: Cytotoxicity against human DU145 cells assessed as cell growth inhibition after 48 hrs by microplate reader analysis; type: functional, cell-based; details: DU-145, 48 h; summary of the method: as §3
A549 [31] = test: Downregulation of NCOA1 gene expression in human A549 cells at 100 nM after 12 hrs by microarray analysis relative to control; type: functional; summary of the method: as §4
A549 [32] = test: Upregulation of HES2 gene expression in human A549 cells at 100 nM after 12 hrs by microarray analysis relative to control; type: functional; summary of the method: as §2

Q: Which results are given for CC(=O)Nc1cn(C)c(C(=O)Nc2cn(C)c(C(=O)Nc3cc(C(=O)NCCC(=O)Nc4cc(C(=O)NCCCC(=O)Nc5cn(C)c(C(=O)NCCC(=O)Nc6cc(C(=O)Nc7ccc8[nH]c(C(=O)N9CC(CCl)c%10c9cc(O)c9ccccc%109)cc8c7)n(C)c6)n5)n(C)c4)n(C)c3)n2)n1 (racemic)?
A: fold change (FC) (A549 [1]): 0.038; fold change (FC) (A549 [2]): 10.7; fold change (FC) (A549 [3]): 10.5; fold change (FC) (A549 [4]): 0.064; IC50 (PC-3): 29.5 nM; fold change (FC) (A549 [5]): 11.2; IC50 [6]: 550 nM; fold change (FC) (A549 [7]): 15.6; fold change (FC) (A549 [8]): 0.058; fold change (FC) (A549 [9]): 0.045; fold change (FC) (A549 [10]): 13; fold change (FC) (A549 [11]): 8.2; fold change (FC) (A549 [12]): 0.08; fold change (FC) (A549 [13]): 0.061; fold change (FC) (A549 [14]): 9; fold change (FC) (A549 [15]): 0.076; fold change (FC) (A549 [16]): 10.3; fold change (FC) (A549 [17]): 0.062; Activity (Nucleic Acid): Active; fold change (FC) (A549 [18]): 0.058; fold change (FC) (A549 [19]): 8.3; fold change (FC) (A549 [20]): 0.066; IC50 (K562): 15.5 nM; fold change (FC) (A549 [21]): 0.052; fold change (FC) (A549 [22]): 0.068; fold change (FC) (A549 [23]): 0.071; fold change (FC) (A549 [24]): 0.067; fold change (FC) (A549 [25]): 0.063; fold change (FC) (A549 [26]): 0.035; IC50 (SK-N-SH): 129 nM; fold change (FC) (A549 [27]): 0.026; fold change (FC) (A549 [28]): 0.056; IC50 (A549 [29]): 100 nM; fold change (FC) (A549 [30]): 0.074; IC50 (DU-145): 11.2 nM; fold change (FC) (A549 [31]): 0.068; fold change (FC) (A549 [32]): 19.2
